Data reported in ChEMBL document CHEMBL1649124, “Genetic variability among ampC genes from acinetobacter genomic species 3” (Antimicrob Agents Chemother, 2009).

Experiments:
Assay type in all cases: functional
Acinetobacter pittii [1] = assay: Antibacterial activity against Acinetobacter genomosp. 3 isolate 21 by Etest method
Method in brief: (§1)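 MICs for AG3 clinical isolates were read by Etest following the manufacturer's instructions. Isolates were stored at –80°C in 10% Brucella glycerol broth before testing.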

Acinetobacter pittii [2] = assay: Antibacterial activity against Acinetobacter genomosp. 3 isolate 65 by Etest method in presence of cloxacillin; method in brief: as §1
Acinetobacter pittii [3] = assay: Antibacterial activity against Acinetobacter genomosp. 3 isolate 243 by Etest method in presence of cloxacillin and efflux pump inhibitor CCCP
Acinetobacter pittii [4] = assay: Antibacterial activity against Acinetobacter genomosp. 3 isolate 20 by Etest method in presence of cloxacillin and efflux pump inhibitor CCCP
Acinetobacter pittii [5] = assay: Antibacterial activity against Acinetobacter genomosp. 3 isolate 90 by Etest method in presence of cloxacillin; method in brief: as §1
Acinetobacter pittii [6] = assay: Antibacterial activity against Acinetobacter genomosp. 3 isolate 65 by Etest method in presence of cloxacillin and efflux pump inhibitor PAN
Acinetobacter pittii [7] = assay: Antibacterial activity against Acinetobacter genomosp. 3 isolate 21 by Etest method in presence of cloxacillin and efflux pump inhibitor PAN
Acinetobacter pittii [8] = assay: Antibacterial activity against Acinetobacter genomosp. 3 isolate 195 by Etest method in presence of cloxacillin; method in brief: as §1
Acinetobacter pittii [9] = assay: Antibacterial activity against Acinetobacter genomosp. 3 isolate 69 by Etest method in presence of efflux pump inhibitor PAN
Acinetobacter pittii [10] = assay: Antibacterial activity against Acinetobacter genomosp. 3 isolate 21 by Etest method in presence of cloxacillin; method in brief: as §1
Acinetobacter pittii [11] = assay: Antibacterial activity against Acinetobacter genomosp. 3 isolate 56 by Etest method in presence of efflux pump inhibitor CCCP
Acinetobacter pittii [12] = assay: Antibacterial activity against Acinetobacter genomosp. 3 isolate 195 by Etest method in presence of cloxacillin and efflux pump inhibitor CCCP
Acinetobacter pittii [13] = assay: Antibacterial activity against Acinetobacter genomosp. 3 isolate 109 by Etest method in presence of efflux pump inhibitor PAN
Acinetobacter pittii [14] = assay: Antibacterial activity against Acinetobacter genomosp. 3 isolate 60 by Etest method in presence of cloxacillin and efflux pump inhibitor CCCP
Acinetobacter pittii [15] = assay: Antibacterial activity against Acinetobacter genomosp. 3 isolate 109 by Etest method in presence of cloxacillin and efflux pump inhibitor CCCP
Acinetobacter pittii [16] = assay: Antibacterial activity against Acinetobacter genomosp. 3 isolate 128 by Etest method in presence of efflux pump inhibitor CCCP
Acinetobacter pittii [17] = assay: Antibacterial activity against Acinetobacter genomosp. 3 isolate 52 by Etest method in presence of cloxacillin and efflux pump inhibitor CCCP
Acinetobacter pittii [18] = assay: Antibacterial activity against Acinetobacter genomosp. 3 isolate 56 by Etest method; method in brief: as §1
Acinetobacter pittii [19] = assay: Antibacterial activity against Acinetobacter genomosp. 3 isolate 103 by Etest method in presence of efflux pump inhibitor PAN
Escherichia coli [20] = assay: Antibacterial activity against Escherichia coli DH5alpha carrying ampC gene of Acinetobacter genomosp. 3 isolate 69 by Etest method
Method in brief: (§2)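 E. coli DH5α expressing the AG3 isolate ampC gene, PCR-amplified (high-fidelity system, 28 cycles) and cloned into BamHI/HindIII sites of pBGS18 (kanamycin marker) under the CTX-M-14 β-lactamase promoter. Grown at 37°C in LB, with kanamycin 50 µg/ml when needed. β-Lactam MICs determined by Etest per the manufacturer's instructions.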

Acinetobacter pittii [21] = assay: Antibacterial activity against Acinetobacter genomosp. 3 isolate 67 by Etest method in presence of cloxacillin and efflux pump inhibitor PAN
Acinetobacter pittii [22] = assay: Antibacterial activity against Acinetobacter genomosp. 3 isolate 103 by Etest method in presence of cloxacillin and efflux pump inhibitor PAN
Acinetobacter pittii [23] = assay: Antibacterial activity against Acinetobacter genomosp. 3 isolate 60 by Etest method in presence of efflux pump inhibitor PAN
Acinetobacter pittii [24] = assay: Antibacterial activity against Acinetobacter genomosp. 3 isolate 65 by Etest method; method in brief: as §1
Escherichia coli [25] = assay: Antibacterial activity against Escherichia coli DH5alpha carrying ampC gene of Acinetobacter genomosp. 3 isolate 103 by Etest method; method in brief: as §2
Acinetobacter pittii [26] = assay: Antibacterial activity against Acinetobacter genomosp. 3 isolate 195 by Etest method; method in brief: as §1
Acinetobacter pittii [27] = assay: Antibacterial activity against Acinetobacter genomosp. 3 isolate 109 by Etest method in presence of efflux pump inhibitor CCCP
Acinetobacter pittii [28] = assay: Antibacterial activity against Acinetobacter genomosp. 3 isolate 56 by Etest method in presence of cloxacillin and efflux pump inhibitor PAN
Acinetobacter pittii [29] = assay: Antibacterial activity against Acinetobacter genomosp. 3 isolate 52 by Etest method; method in brief: as §1
Acinetobacter pittii [30] = assay: Antibacterial activity against Acinetobacter genomosp. 3 isolate 243 by Etest method in presence of efflux pump inhibitor PAN
Acinetobacter pittii [31] = assay: Antibacterial activity against Acinetobacter genomosp. 3 isolate 243 by Etest method; method in brief: as §1
Acinetobacter pittii [32] = assay: Antibacterial activity against Acinetobacter genomosp. 3 isolate 103 by Etest method in presence of cloxacillin and efflux pump inhibitor CCCP
Acinetobacter pittii [33] = assay: Antibacterial activity against Acinetobacter genomosp. 3 isolate 109 by Etest method; method in brief: as §1
Acinetobacter pittii [34] = assay: Antibacterial activity against Acinetobacter genomosp. 3 isolate 20 by Etest method in presence of efflux pump inhibitor PAN
Acinetobacter pittii [35] = assay: Antibacterial activity against Acinetobacter genomosp. 3 isolate 90 by Etest method in presence of efflux pump inhibitor CCCP
Acinetobacter pittii [36] = assay: Antibacterial activity against Acinetobacter genomosp. 3 isolate 65 by Etest method in presence of efflux pump inhibitor CCCP
Acinetobacter pittii [37] = assay: Antibacterial activity against Acinetobacter genomosp. 3 isolate 67 by Etest method; method in brief: as §1
Acinetobacter pittii [38] = assay: Antibacterial activity against Acinetobacter genomosp. 3 isolate 195 by Etest method in presence of cloxacillin and efflux pump inhibitor PAN
Acinetobacter pittii [39] = assay: Antibacterial activity against Acinetobacter genomosp. 3 isolate 103 by Etest method in presence of cloxacillin; method in brief: as §1
Acinetobacter pittii [40] = assay: Antibacterial activity against Acinetobacter genomosp. 3 isolate 90 by Etest method in presence of cloxacillin and efflux pump inhibitor CCCP
Acinetobacter pittii [41] = assay: Antibacterial activity against Acinetobacter genomosp. 3 isolate 56 by Etest method in presence of efflux pump inhibitor PAN
Acinetobacter pittii [42] = assay: Antibacterial activity against Acinetobacter genomosp. 3 isolate 65 by Etest method in presence of efflux pump inhibitor PAN
Acinetobacter pittii [43] = assay: Antibacterial activity against Acinetobacter genomosp. 3 isolate 103 by Etest method; method in brief: as §1
Escherichia coli [44] = assay: Antibacterial activity against Escherichia coli DH5alpha carrying ampC gene of Acinetobacter genomosp. 3 isolate 195 by Etest method; method in brief: as §2
Acinetobacter pittii [45] = assay: Antibacterial activity against Acinetobacter genomosp. 3 isolate 109 by Etest method in presence of cloxacillin and efflux pump inhibitor PAN
Acinetobacter pittii [46] = assay: Antibacterial activity against Acinetobacter genomosp. 3 isolate 69 by Etest method in presence of cloxacillin and efflux pump inhibitor CCCP
Acinetobacter pittii [47] = assay: Antibacterial activity against Acinetobacter genomosp. 3 isolate 69 by Etest method; method in brief: as §1
Acinetobacter pittii [48] = assay: Antibacterial activity against Acinetobacter genomosp. 3 isolate 90 by Etest method in presence of cloxacillin and efflux pump inhibitor PAN
Acinetobacter pittii [49] = assay: Antibacterial activity against Acinetobacter genomosp. 3 isolate 20 by Etest method in presence of cloxacillin and efflux pump inhibitor PAN
Acinetobacter pittii [50] = assay: Antibacterial activity against Acinetobacter genomosp. 3 isolate 14 by Etest method in presence of cloxacillin; method in brief: as §1

Measured: MIC

CC(=O)OCC1=C(C(=O)O)N2C(=O)[C@@H](NC(=O)Cc3cccs3)[C@H]2SC1 [CEPHALOTHIN]
64 µg/mL: Acinetobacter pittii [48]
24 µg/mL: Acinetobacter pittii [4] | Acinetobacter pittii [15] | Acinetobacter pittii [32] | Acinetobacter pittii [40] | Acinetobacter pittii [46]
96 µg/mL: Acinetobacter pittii [11] | Acinetobacter pittii [12]
128 µg/mL: Acinetobacter pittii [2] | Acinetobacter pittii [6] | Acinetobacter pittii [21] | Acinetobacter pittii [36] | Acinetobacter pittii [45] | Acinetobacter pittii [50]
12 µg/mL: Acinetobacter pittii [3] | Acinetobacter pittii [17]
192 µg/mL: Acinetobacter pittii [5] | Acinetobacter pittii [7] | Acinetobacter pittii [22] | Acinetobacter pittii [39]
28 µg/mL: Acinetobacter pittii [14]
> 256 µg/mL: all other assays above

C[C@@H](O)[C@H]1C(=O)N2C(C(=O)O)=C(S[C@@H]3CN[C@H](C(=O)N(C)C)C3)[C@H](C)[C@H]12 [MEROPENEM]
0.64 µg/mL: Acinetobacter pittii [7]
0.5 µg/mL: Acinetobacter pittii [10] | Acinetobacter pittii [24] | Acinetobacter pittii [29] | Acinetobacter pittii [37]
0.094 µg/mL: Acinetobacter pittii [3] | Acinetobacter pittii [17] | Acinetobacter pittii [41]
0.19 µg/mL: Acinetobacter pittii [2] | Acinetobacter pittii [15] | Acinetobacter pittii [16] | Acinetobacter pittii [23] | Acinetobacter pittii [30] | Acinetobacter pittii [46]
1.5 µg/mL: Acinetobacter pittii [4] | Acinetobacter pittii [35] | Acinetobacter pittii [39]
0.032 µg/mL: Escherichia coli [44]
3 µg/mL: Acinetobacter pittii [34] | Acinetobacter pittii [43] | Acinetobacter pittii [49]
1 µg/mL: Acinetobacter pittii [1] | Acinetobacter pittii [5] | Acinetobacter pittii [8] | Acinetobacter pittii [26] | Acinetobacter pittii [32] | Acinetobacter pittii [38]
0.38 µg/mL: Acinetobacter pittii [6] | Acinetobacter pittii [12] | Acinetobacter pittii [18] | Acinetobacter pittii [28] | Acinetobacter pittii [33] | Acinetobacter pittii [40] | Acinetobacter pittii [45]
0.023 µg/mL: Escherichia coli [20] | Escherichia coli [25]
0.75 µg/mL: Acinetobacter pittii [19] | Acinetobacter pittii [22]
0.25 µg/mL: all other assays above
